Assay outcomes as filed in PubChem.
Jurkat NFkB inh: inhibitors of the PMA/ionomycin-induced NF-kB reporter in Jurkat cells | PMA/ionomycin-induced NF-kB luciferase reporter, luminescence | 0.53% of 330,000 active | inhibition, % at 4 µM; in the data active = inhibition above about 50%
NR2E3 ag-1: NR2E3 (human) agonism; GST-NR2E3/biotin-RetCOR TR-FRET, 1536-well; inhibition of corepressor binding, % at 4.78 µM; Q9Y5X4; AID 2300; 0.12% of 320,000 active;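 active = percent inhibition above the cutoff of mean plus 3 SD of all tested compounds, set per screening campaign, cut at about 20% in these data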;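 note: 0% = DMSO wells and 100% = biotin wells as full block of FRET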
Target sequence (Q9Y5X4 whole entry, looked up): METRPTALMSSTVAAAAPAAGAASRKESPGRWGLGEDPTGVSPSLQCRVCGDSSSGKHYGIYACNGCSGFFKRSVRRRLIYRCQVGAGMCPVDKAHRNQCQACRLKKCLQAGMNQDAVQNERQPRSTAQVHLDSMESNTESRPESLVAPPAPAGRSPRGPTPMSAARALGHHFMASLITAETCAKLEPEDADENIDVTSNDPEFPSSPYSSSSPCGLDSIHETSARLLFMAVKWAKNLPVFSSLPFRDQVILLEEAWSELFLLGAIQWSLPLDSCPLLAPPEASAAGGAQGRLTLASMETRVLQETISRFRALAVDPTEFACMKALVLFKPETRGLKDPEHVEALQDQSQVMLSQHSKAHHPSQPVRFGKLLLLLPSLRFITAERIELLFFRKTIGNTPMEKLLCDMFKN
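Assay system: NR2E3–RetCOR corepressor complex. Quantity: 1.35 nM GST-NR2E3. Buffer or medium: pH 7.5 Tris-based buffer. Reagent: biotinylated RetCOR corepressor at 7 nM final. Schedule: 5 h at 4 °C. Detection: TR-FRET, emission read at 617 and 671 nm. Replicates: one well per compound, singlicate testing.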
697 NFkB inh: lowers PMA/ionomycin-induced NF-kB signal in 697 B cells; inhibition, % at 4 µM; 0.33% of 330,000 active; 697 B-cell NF-kB luciferase reporter, 16 h; in the data active = inhibition above about 35%
NR2E3 ag-2: activates human NR2E3 receptor | CHO-S Gal4-NCOR/VP16-NR2E3 two-hybrid, luciferase | inhibition of corepressor binding, % at 3.98 µM | 0.35% of 360,000 active;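 active = inhibition above the mean of all tested compounds plus 3 SD, cut at about 70% in these data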;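 note: 0% = DMSO with NR2E3 transfected cells and 100% = cells lacking NR2E3 construct; higher means lower luciferase signal from less NR2E3 corepressor binding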
GalR3 antag: antagonists of human GalR3; 0.44% of 360,000 active; O60755; HEK293 GalR3-CNG cAMP membrane potential fluorescence; galR3 body fused to GalR1 C-terminus; inhibition, % at 3 µM; AID 651719;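 active = inhibition above the screen-wide average plus 3 SD, cut at about 13% in these data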;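 note: forskolin and galanin both at EC90 stimulate the cells; cAMP rise reported by CNG channel membrane potential dye signal; 0% = forskolin plus galanin with DMSO and 100% = forskolin alone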
GASC-1 inh: human JMJD2C demethylase inhibition | Q9H3R0 | GST-JMJD2C(1-420) H3K9me3 demethylation, DELFIA europium | inhibition, % at 2.35 µM | 0.069% of 330,000 active | AID 2099;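 active = more than half of a compound's replicate wells show inhibition beyond 50%, single wells judged on their own value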;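 note: signal counts dimethyl H3K9 product captured on neutravidin plate; 0% = median of DMSO wells and 100% = 0.3 times that DMSO median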
697 NFkB conf: inhibitors of the PMA/ionomycin-induced NF-kB reporter in 697 B cells, retest | shares compounds with 697 NFkB inh | 697 B-cell NF-kB luciferase, 16 h | inhibition, % at 4 µM | 35% of 2,000 active | AID 449746; in the data active = inhibition mostly above about 28%, no sharp cut-off; inactive = mostly below about 22%
* marks the source's active call; other numbers are inactive results; · = not tested or not shown. An excerpt weighted towards active compounds, which were near 1.5% of everything screened.

SMILES	Jurkat NFkB inh	NR2E3 ag-1	697 NFkB inh	NR2E3 ag-2	GalR3 antag	GASC-1 inh	697 NFkB conf
O=C(CCCN1C(=O)/C(=C/c2ccccc2)SC1=S)Nc1ccc(C(=O)O)c(O)c1	-16	2	27	23	-2	3	·
Cc1cc(C)cc(OCc2nnc(SCC(=O)c3ccccc3)o2)c1	5	2	46*	-35	-6	-6	45*
CC(=O)c1c(C)[nH]c(C(=O)OCC(=O)c2ccc3c(c2)NC(=O)CO3)c1C	6	·	3	13	-6	2	·
CC(C)c1ccc(/C=C2\SC(=S)N(CCC(=O)N3CCCCC3CCO)C2=O)cc1 (stereo not drawn)	6	0	70*	15	-10	0	71*
C[C@H](C(=O)O)c1n[nH]c(=O)c2ccccc12	6	-2	8	-10	-1	-10	·
CCCC[n+]1ccn(-c2nc3ccccc3nc2[N-]S(=O)(=O)c2ccc(Br)cc2)c1	10	-5	37*	1	1	2	16
CCc1ccccc1NC(=O)CSc1nnc(-c2ccco2)n1N	0	5	5	-5	0	2	·
COc1ccc(N(CC(=O)N2CCN(c3ccc(Cl)cc3)CC2)S(=O)(=O)c2c(C)n[nH]c2C)cc1	14	0	37*	8	-2	35	32*
O=C1CCCc2c1[nH]c1ccc(CN3CCCCC3)cc21	-15	-3	38*	-12	-6	3	29*
Cc1sc2nc(SCC(=O)N(C)c3ccccc3)n(C)c(=O)c2c1C	16	-1	-25	-7	-1	-5	·
CC(=O)Nc1cc2c(cc1NC(=O)Cn1nc(-c3ccc4c(c3)OCCO4)ccc1=O)OCCO2	0	1	3	-16	-1	17	·
Cc1cc(N(C)C)ccc1N=Nc1ccc(N)cc1	-10	-3	69*	-129	6	3	79*
